Key:
[1] = system: Mus musculus; assay: Percent inhibition of convulsions in audiogenic DBA/2 mice at dose 10 mg/kg; type: functional
Summary of the method: (§1)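 Audiogenic DBA/2 mice of either sex, 6.5–12 g, 20–23 days old. Drug or vehicle (0.3 M mannitol, 10 mL/kg) given ip 30 min before a 12 kHz, 120 dB pure tone for 45 s or until respiratory arrest. % inhibition = (MRS control − MRS treatment)/MRS control × 100.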

[2] = system: Mus musculus; assay: Percent inhibition of convulsions in audiogenic DBA/2 mice at dose 20 mg/kg; type: functional; summary of the method: as §1
[3] = biological target: Glutamate NMDA receptor; assay: Displacement of [3H]-MK-801 binding to N-methyl-D-aspartate glutamate receptor of rat brain membranes; type: cell membranes, Membrane
Summary of the method: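 Rat brain membrane suspension; inhibition of [3H]MK-801 binding at the NMDA receptor ion-channel site. IC50 taken from displacement curves, Ki reported. Means of at least three separate determinations ± SEM.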

[4] = In vitro inhibition of Calcium flux into brain synaptosomes; type: functional, subcellular, Rattus norvegicus
Summary of the method: (§2)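 45Ca2+ influx into brain synaptosomes depolarized by elevated K+, adapted from Nachsen and Blaustein. The rapid uptake component is measured, attributed to presynaptic neuronal (likely P-type) Ca2+ channels. Means of at least three determinations ± SEM unless otherwise indicated.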

[5] = biological target: T1, Sodium channel protein type 2 subunit alpha (Rattus norvegicus, UniProt P04775); assay: (§3) In vitro inhibition of [14C]- guanidinium influx in Chinese hamster ovary (CHO) cells expressing rat brain sodium channel type IIA (CNaIIA-1); type: cell-based
T1 sequence (P04775 whole entry): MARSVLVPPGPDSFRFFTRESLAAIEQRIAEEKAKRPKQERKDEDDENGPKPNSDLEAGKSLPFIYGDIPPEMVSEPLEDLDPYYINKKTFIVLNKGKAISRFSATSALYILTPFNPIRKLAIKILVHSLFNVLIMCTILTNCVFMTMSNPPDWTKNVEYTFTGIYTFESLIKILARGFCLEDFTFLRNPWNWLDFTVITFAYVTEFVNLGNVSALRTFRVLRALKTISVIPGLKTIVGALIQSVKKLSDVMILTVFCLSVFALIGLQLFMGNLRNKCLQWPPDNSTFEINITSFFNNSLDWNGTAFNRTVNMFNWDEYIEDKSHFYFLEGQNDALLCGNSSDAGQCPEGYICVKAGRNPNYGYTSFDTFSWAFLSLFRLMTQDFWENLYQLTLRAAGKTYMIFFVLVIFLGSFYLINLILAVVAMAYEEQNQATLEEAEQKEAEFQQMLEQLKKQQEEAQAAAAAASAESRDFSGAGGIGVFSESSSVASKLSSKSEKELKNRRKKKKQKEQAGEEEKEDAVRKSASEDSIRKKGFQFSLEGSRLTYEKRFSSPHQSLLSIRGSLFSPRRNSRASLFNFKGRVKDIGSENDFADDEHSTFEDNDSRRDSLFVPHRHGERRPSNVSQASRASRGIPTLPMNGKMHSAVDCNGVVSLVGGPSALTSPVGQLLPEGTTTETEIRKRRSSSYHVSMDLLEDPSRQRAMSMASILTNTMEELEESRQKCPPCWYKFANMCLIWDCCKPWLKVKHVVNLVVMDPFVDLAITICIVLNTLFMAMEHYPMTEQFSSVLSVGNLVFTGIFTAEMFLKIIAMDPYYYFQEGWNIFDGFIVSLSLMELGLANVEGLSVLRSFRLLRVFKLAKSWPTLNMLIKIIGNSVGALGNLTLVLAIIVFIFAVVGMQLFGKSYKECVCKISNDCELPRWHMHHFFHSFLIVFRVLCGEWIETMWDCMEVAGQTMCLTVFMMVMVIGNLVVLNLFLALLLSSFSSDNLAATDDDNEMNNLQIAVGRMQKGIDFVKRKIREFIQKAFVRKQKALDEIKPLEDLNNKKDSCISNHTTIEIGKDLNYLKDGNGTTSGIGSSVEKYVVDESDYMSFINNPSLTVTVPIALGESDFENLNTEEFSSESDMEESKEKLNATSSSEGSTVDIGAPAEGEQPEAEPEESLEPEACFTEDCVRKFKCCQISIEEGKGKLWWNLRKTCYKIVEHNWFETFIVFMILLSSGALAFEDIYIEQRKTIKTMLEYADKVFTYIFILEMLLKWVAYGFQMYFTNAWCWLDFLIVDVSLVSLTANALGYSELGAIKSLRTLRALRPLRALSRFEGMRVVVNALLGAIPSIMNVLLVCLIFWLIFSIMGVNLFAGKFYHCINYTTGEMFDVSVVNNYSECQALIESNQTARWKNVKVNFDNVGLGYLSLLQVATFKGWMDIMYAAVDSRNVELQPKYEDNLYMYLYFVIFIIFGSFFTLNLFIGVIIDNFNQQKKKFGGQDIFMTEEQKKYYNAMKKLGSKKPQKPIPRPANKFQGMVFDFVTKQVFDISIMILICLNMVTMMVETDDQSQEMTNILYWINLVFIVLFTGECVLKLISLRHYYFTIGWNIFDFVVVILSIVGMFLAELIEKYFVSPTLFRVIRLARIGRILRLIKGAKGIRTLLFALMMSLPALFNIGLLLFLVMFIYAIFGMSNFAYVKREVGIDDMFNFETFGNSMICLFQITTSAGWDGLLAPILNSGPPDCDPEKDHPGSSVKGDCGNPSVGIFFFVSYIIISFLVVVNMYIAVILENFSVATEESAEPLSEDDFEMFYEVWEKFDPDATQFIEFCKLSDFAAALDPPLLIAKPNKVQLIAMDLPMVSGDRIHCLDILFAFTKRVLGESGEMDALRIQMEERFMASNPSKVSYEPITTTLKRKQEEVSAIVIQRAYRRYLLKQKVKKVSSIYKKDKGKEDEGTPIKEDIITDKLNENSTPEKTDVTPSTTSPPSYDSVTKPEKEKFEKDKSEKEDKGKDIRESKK

[6] = In vitro inhibition of Calcium flux into brain synaptosomes (Values are means of at least three separate determinations); type: functional, subcellular, Rattus norvegicus; summary of the method: as §2
[7] = biological target: T1, Sodium channel protein type 2 subunit alpha; assay: as §3; type: functional, cell-based
[8] = system: Mus musculus; assay: Percent inhibition of convulsions in audiogenic DBA/2 mice at dose 2 mg/kg; type: functional; summary of the method: as §1
[9] = system: Mus musculus; assay: Percent inhibition of convulsions in audiogenic DBA/2 mice at dose 4 mg/kg; type: functional; summary of the method: as §1

Ki [3] [µM] | IC50 [5] [µM] | Structure (SMILES) | inhibition in vivo at 20 mg/kg [2] [%] | also measured
3.69 | 0.62 | CCC(C)c1ccc(N(Cc2ccc(C(C)(C)C)cc2)C(=N)N)cc1 (configuration not stated) | 81 | inhibition in vivo at 10 mg/kg [1]: 44%; IC50 [4]: 2.4 µM
2.49 | – | COc1ccc(/N=C(\N)Nc2ccc3c4c(cccc24)CC3)c2ccccc12 | 21 | IC50 [6]: 2.7 µM; IC50 [7]: 1.64 µM
4.33 | – | CCC(C)c1ccc(NC(=N)Nc2ccc(C(C)CC)cc2)cc1 (configuration not stated) | 69 | –
– | 9.95 | NC1=Nc2ccccc2CN1c1ccccc1 | – | –
13.5 | – | CCC(C)c1ccc(N2CCN(c3ccc(C(C)CC)cc3)C2=N)cc1 (configuration not stated) | 58 | IC50 [7]: 0.06 µM
– | 53 | N=C(N)N(Cc1ccccc1)c1ccccc1 | – | –
35.1 | – | CCC(C)c1ccc(N2CCCN(c3ccc(C(C)CC)cc3)C2=N)cc1 (configuration not stated) | – | inhibition in vivo at 10 mg/kg [1]: 84%; inhibition in vivo at 2 mg/kg [8]: 41%; inhibition in vivo at 4 mg/kg [9]: 75%; IC50 [6]: 0.39 µM; IC50 [7]: 0.06 µM
3.84 | – | CC(C)c1ccc2c(c1)CCC(c1ccc(C(C)(C)C)cc1)N2C(=N)N (configuration not stated) | 80 | inhibition in vivo at 10 mg/kg [1]: 22%; IC50 [6]: 0.9 µM; IC50 [7]: 0.46 µM
– | 2.9 | N/C1=N/c2ccc(cc2)OCCCCCOc2ccc(cc2)N1 | – | –
– | 3.28 | CCOc1ccc(NC(=N)Nc2ccc(OCC)cc2)cc1 | – | –
3.34 | – | CCC(C)c1ccc(N(C)C(=N)N(C)c2ccc(C(C)CC)cc2)cc1 (configuration not stated) | 43 | IC50 [6]: 2.5 µM; IC50 [7]: 1 µM
– | 38 | N=C(N)N1Cc2ccccc2CCc2ccccc21 | – | –
– | 17.5 | N=C(N)N1c2ccccc2CCC1c1ccccc1 (configuration not stated) | – | –
4.41 | 1.8 | CCC(C)c1ccc(N2C(N)=NCC2c2ccc(C(C)C)cc2)cc1 (configuration not stated) | 2 | IC50 [4]: 3.5 µM
– | 14.7 | N=C1N(c2ccccc2)CCN1c1ccccc1 | – | –
– | – | N=C(Nc1ccccc1)Nc1ccccc1 | – | IC50 [7]: > 14 µM
– | – | Nc1nnc(-c2cccc(Cl)c2Cl)c(N)n1 [LAMOTRIGINE] | – | inhibition in vivo at 10 mg/kg [1]: 71%

Structure (SMILES) | Ki [3] [µM] | IC50 [5] [µM] | inhibition in vivo at 20 mg/kg [2] [%] | also measured
c1ccc(NC2=NCCN2c2ccccc2)cc1 | – | > 25 | – | –
NC1=NCC(c2ccccc2)N1c1ccccc1 (configuration not stated) | – | > 24 | – | –
N=C1N(c2ccccc2)CCCN1c1ccccc1 | – | > 25 | – | –
CN(c1nc2ccccc2s1)C1CCN(C[C@H](O)COc2ccc(F)c(F)c2)CC1 [LUBELUZOLE] | – | 0.26 | 66 | –
